The values below come from publication PMC7396962 (Xenobiotica; the fate of foreign compounds in biological …, 2020).

The test system of data set [1] is human UGT1A1. The settings on record: cited from earlier work.
The conditions of data set [2]: rat, in vivo, cited from earlier work.
Data set [3] deals with T1, CYP2C8 (Homo sapiens, UniProt P10632).
T1 sequence (P10632 1-490): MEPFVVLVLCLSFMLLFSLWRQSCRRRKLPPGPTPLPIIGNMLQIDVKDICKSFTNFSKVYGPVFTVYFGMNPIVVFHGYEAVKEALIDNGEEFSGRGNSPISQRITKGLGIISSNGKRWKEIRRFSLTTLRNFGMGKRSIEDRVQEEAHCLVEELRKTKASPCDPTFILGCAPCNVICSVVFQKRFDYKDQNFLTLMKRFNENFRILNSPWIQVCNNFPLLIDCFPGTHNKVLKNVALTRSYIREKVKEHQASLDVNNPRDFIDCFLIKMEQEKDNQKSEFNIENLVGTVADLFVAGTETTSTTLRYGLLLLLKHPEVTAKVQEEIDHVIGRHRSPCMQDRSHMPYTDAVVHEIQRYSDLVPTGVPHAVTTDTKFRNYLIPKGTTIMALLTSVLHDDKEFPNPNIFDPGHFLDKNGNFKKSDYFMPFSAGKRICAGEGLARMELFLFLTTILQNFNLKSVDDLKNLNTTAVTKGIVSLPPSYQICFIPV
The format is in vitro ADME. To be noted: panel of HLMs (n = 9), substrate 10 μM, p = 0.001. The gist of the method: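 Nine individual human liver microsomes (1 mg/mL) each incubated with test compound at 10 μM plus 1 mM NADPH, pH 7.4, 37 °C, 60 min. Oxidation rates correlated by linear regression (r) with each donor's paclitaxel 6-hydroxylation activity. p < 0.05 taken as significant.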

The target in data set [4] is T2, MRP4 (Homo sapiens, UniProt O15439).
T2 sequence (O15439 1-1325): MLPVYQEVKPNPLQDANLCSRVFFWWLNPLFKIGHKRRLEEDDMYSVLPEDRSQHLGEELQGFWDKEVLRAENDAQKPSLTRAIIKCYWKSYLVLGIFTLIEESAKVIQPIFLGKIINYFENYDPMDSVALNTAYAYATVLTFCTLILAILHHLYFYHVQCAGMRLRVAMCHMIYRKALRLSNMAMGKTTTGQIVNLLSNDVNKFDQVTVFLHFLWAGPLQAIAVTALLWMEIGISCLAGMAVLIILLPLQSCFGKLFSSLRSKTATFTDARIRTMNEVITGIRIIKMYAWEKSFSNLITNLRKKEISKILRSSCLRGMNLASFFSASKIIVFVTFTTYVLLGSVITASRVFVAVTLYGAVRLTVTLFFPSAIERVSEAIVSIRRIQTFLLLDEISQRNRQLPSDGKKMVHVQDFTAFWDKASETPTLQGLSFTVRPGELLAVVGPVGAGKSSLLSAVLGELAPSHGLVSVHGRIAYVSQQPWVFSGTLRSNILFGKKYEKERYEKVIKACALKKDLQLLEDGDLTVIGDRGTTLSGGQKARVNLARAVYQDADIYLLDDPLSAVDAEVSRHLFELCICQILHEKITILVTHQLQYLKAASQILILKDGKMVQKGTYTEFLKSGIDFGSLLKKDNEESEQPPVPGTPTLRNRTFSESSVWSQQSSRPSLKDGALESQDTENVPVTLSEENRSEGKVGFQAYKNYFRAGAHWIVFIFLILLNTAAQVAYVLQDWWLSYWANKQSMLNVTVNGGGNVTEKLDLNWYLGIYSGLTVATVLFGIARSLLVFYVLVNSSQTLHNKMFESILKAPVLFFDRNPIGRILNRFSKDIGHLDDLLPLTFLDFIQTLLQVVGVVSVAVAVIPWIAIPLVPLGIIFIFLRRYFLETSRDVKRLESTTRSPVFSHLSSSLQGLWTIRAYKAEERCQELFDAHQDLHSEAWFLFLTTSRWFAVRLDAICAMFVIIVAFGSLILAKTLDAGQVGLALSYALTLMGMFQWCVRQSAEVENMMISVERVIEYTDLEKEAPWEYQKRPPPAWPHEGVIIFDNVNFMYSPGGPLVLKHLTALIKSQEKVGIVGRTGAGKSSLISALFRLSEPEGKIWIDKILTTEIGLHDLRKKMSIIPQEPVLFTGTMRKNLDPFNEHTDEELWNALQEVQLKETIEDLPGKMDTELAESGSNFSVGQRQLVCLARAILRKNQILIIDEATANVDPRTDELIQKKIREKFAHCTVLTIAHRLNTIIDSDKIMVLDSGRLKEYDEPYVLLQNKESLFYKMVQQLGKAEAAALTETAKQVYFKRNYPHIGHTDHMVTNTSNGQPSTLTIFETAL
Description: Glucuronide excretion in HeLa1A1 cells with knock-down of MRP4. The format is cell-based. To be noted: knock-down of MRP4 transporter. In short, it runs like this:
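HeLa1A1 cells at ~50% confluence transiently transfected with transporter shRNA plasmid (10 μg/mL); medium replaced at 6 h; scrambled shRNA as control. At confluence cells washed and incubated with test compound in HBSS. Extracellular glucuronide sampled over 2 h and intracellular glucuronide measured at the end. ER = V·dC/dt, CLapp = ER/Ci, fmet calculated; triplicate.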

The target in data set [5] is T3, UGT1A9 (Homo sapiens, UniProt O60656).
T3 sequence (O60656 26-530): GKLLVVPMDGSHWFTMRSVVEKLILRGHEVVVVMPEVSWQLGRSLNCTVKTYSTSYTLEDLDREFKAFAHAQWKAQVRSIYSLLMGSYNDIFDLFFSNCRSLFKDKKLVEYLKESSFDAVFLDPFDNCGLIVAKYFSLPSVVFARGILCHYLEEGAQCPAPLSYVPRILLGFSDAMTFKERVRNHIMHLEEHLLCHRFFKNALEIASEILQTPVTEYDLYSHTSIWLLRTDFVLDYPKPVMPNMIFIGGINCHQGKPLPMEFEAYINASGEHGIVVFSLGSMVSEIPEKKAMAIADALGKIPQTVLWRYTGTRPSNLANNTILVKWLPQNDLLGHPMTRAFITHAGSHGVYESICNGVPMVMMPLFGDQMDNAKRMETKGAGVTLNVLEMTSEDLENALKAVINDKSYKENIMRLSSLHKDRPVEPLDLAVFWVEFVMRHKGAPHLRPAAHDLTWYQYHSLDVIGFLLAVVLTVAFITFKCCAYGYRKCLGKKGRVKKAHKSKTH
The format is in vitro ADME. The settings on record: panel of HLMs (n = 9), substrate 10 μM, p = 0.015. In short, it runs like this:
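Test compound (10 μM) glucuronidated in each of nine individual human liver microsomes (1 mg/mL) with UDPGA and alamethicin, pH 7.4, 37 °C for 60 min. Rates regressed linearly against each donor's propofol O-glucuronidation activity; correlation coefficient r reported, p < 0.05 significant.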

For `CC(C)=CCC/C(C)=C/Cc1cc(-c2coc3cc(O)ccc3c2=O)ccc1O` [CA, Corylifol A], in data set [1], the IC50 is 650 nM and the Ki was 790 nM. Also, in data set [2] (2 g/kg), the “maximal plasma concentration (Cmax) of CA” value is 8.87 ng/mL. For the same molecule, in data set [2] (po, 1.2 g/kg), the “Cmax of CA” value is 1.70 ng/mL. The “correlation (r) between CA-mono-oxidation and paclitaxel-6-hydroxylation” value in data set [3] was 0.921. In data set [4], the “fmet value of CA” value was “significant decrease”. Also, the “correlation (r) between CA-7-O-glucuronidation and propofol-O-glucuronidation” value in data set [5] is listed as 0.771.
